Measured values: PMC9494814 (Cell, 2022)
Where two headings read alike, the source gives them in different places.

Legend:
[1] = molecular target: T1, αIIbβ3 headpiece (Homo sapiens, UniProt P05106+P08514); details: for conformational state of headpiece molecules in the crystal lattice: state 1 closed, state 8 open
Method in brief: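 Closed αIIbβ3 headpiece–10E5 Fab crystals stabilised in 15% PEG 8000, 0.2 M ammonium sulfate, 0.1 M Tris-HCl pH 8.9, with glycerol raised in 5% steps to 15%. Compound (0.1-1 mM) added in the final 20% glycerol cryo step, with 1 mM MgCl2/1 mM CaCl2 or 2 mM MnCl2/0.2 mM CaCl2. Soaked 4 h, plunge-frozen in liquid N2. Synchrotron diffraction data collected, then structure refinement.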

[2] = molecular target: T1, αIIbβ3 headpiece; test: Size-exclusion chromatography; assay type: biochemical; details: 10 μM drug; for effect on αIIbβ3 headpiece conformation in gel filtration: Mg2+ and Mn2+ buffers
Method in brief: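 Superdex 200 column equilibrated with 10 µM test compound in HEPES-buffered saline containing either 1 mM Mg2+/1 mM Ca2+ or 2 mM Mn2+/0.2 mM Ca2+. αIIbβ3 headpiece (30 µg) pre-incubated 30 min at RT with 60 µM compound in matching buffer, then chromatographed. Hydrodynamic radius taken from elution. Two runs, or one, per compound; controls ≥3.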

[3] = molecular target: αIIbβ3_N305T (Homo sapiens, UniProt P05106+P08514, N331T); test: MBC319.4 Fab LIBS epitope exposure on αIIbβ3_N305T transfectants; assay type: cell-based; details: αIIbβ3 N305T transfectants, inhibitors at 100x Kd
Method in brief: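 αIIbβ3_N305T transfectants of α5/αV-knockout Expi293F cells, harvested 48 h post-transfection and EDTA-washed. Incubated with 20 nM Alexa647-labelled MBC319.4 Fab and test compound in L-15 with 0.1% BSA, equilibrated 2 h at 22°C. Fab binding read by flow cytometry without washing, as MFI.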

[4] = tested on: αIIbβ3 on platelets; details: cited from earlier work; for LIBS epitopes on platelets in platelet-rich plasma: ref Baba et al., Murphy et al.
[5] = molecular target: αIIbβ3 on washed human platelets (Homo sapiens, UniProt P05106+P08514); test: Platelets LIBS exposure assay; assay type: cell-based
Method in brief: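 Blood from drug-free healthy donors was taken into acid-citrate-dextrose. PRP was spun (140xg, 12 min), given PGE1 at 50 ng/ml, pelleted, washed in citrate-dextrose buffer pH 6.5 and resuspended in Tyrode's pH 7.4 with 1% BSA and 1 mM Ca²⁺/Mg²⁺. […] Read-out was unwashed flow cytometry MFI, over three days with two donors.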

[6] = tested on: clot retraction in human PRP; test: Clot retraction in platelet-rich plasma; assay type: cell-based; details: thrombin
Method in brief: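 Citrated human PRP pre-incubated 20 min at RT with test compound or buffer (in Tyrode's buffer + 1% BSA) at several concentrations. Glass-tube clot retraction started with thrombin (7.5 U/ml stock) at 37°C and imaged every 15 min. Retraction = 1 − (clot area/whole reaction area). IC50 at 30 and 90 min from a three-parameter inhibitor-response fit. Three runs, PRP from three donors.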

[7] = molecular target: αIIbβ3 WT (Homo sapiens, UniProt P05106+P08514); test: MBC319.4 Fab LIBS epitope exposure on αIIbβ3 WT transfectants; assay type: cell-based; details: inhibitors at 100x Kd
Method in brief: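 Cells transiently transfected with αIIbβ3 received valproic acid (3 mM final) and glucose (0.4%) at 24 h, and were washed at 48 h in EDTA-containing then plain L-15/0.1% BSA. Cells were incubated with 20 nM Alexa647-MBC319.4 Fab plus inhibitor (Kd from FITC-echistatin competition on WT transfectants) in L15/0.1% BSA, 22°C for 2 h. Read-out was unwashed flow cytometry.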

[8] = after activation with thrombin 0.5 U/ml

| Compound | effect on structure of closed αIIbβ3 headpiece in crystals ([1]; soaked in Mg2+) | effect on structure of closed αIIbβ3 headpiece in crystals ([1]; soaked in Mn2+) | effect on αIIbβ3 headpiece opening in gel filtration ([2]; 1 mM Mg2+/1 mM Ca2+) | effect on αIIbβ3 headpiece opening in gel filtration ([2]; 2 mM Mn2+/0.2 mM Ca2+) | LIBS epitope exposure (integrin extension) on washed platelets [5, 8] | inhibition of clot retraction [6] | LIBS epitope exposure (integrin extension) on washed platelets ([5]; absence of thrombin) | further results |
| --- | --- | --- | --- | --- | --- | --- | --- | --- |
| CN1CCN(C(=N)c2ccc(C3=NOC(CN4CCN(CC(=O)O)CC4)C3)cc2)CC1 (stereo not shown) [BMS4, 2-(4-((3-(4-(imino(4-methylpiperazin-1-yl)methyl)phenyl)-4,5-dihydroisoxazol-5-yl)methyl)piperazin-1-yl)acetic acid] | no structural perturbation | no structural perturbation | neither UR-2922 nor BMS4 increased the hydrodynamic radius | shifted the headpiece to a smaller hydrodynamic radius than the control | decreased |  |  | LIBS (MBC319.4) epitope exposure [3]: significantly suppressed LIBS induction; LIBS on platelets ([4]; Mg2+ ref Breth et al., 2005): not to induce LIBS |
| N=C(N)c1ccc(C2=NOC(CN3CCN(CC(=O)O)CC3)C2)cc1 (stereo not shown) [BMS4–1, 3-(4-((3-(4-carbamimidoylphenyl)-4,5-dihydroisoxazol-5-yl)methyl)piperazin-1-yl)acetic acid] |  | remained in the closed state |  |  | decreased | effective |  | effect on αIIbβ3 headpiece conformation in gel filtration [2]: closure stabilizing; LIBS (MBC319.4) epitope exposure [3]: significantly suppressed LIBS induction |
| N=C(N)c1ccc(C2=NOC(CN3CCC(CC(=O)O)CC3)C2)cc1 (stereo not shown) [BMS4–2, 2-(1-((3-(4-carbamimidoylphenyl)-4,5-dihydroisoxazol-5-yl)methyl)piperidin-4-yl)acetic acid] |  |  |  | stabilized headpiece opening | showing significant induction except for BMS4–2 (p=0.06) | effective |  | Ser-123 sidechain oxygen - MIDAS Mn2+ ion distance ([1]; soaked in Mn2+): 3.7±0.1 Å; conformational state of headpiece molecules in the crystal lattice ([1]; soaked in Mn2+): state 2 |
| O=C(O)CN1CCN(CC2CC(C3CCNCC3)=NO2)CC1 (stereo not shown) [BMS4–3, 2-(4-((3-(piperidin-4-yl)-4,5-dihydroisoxazol-5-yl)methyl)piperazin-1-yl)acetic acid] |  | remained in the closed state |  |  |  |  |  | effect on αIIbβ3 headpiece conformation in gel filtration [2]: closure stabilizing |
| Cl.Cl.Cl.N=C(N)c1ccc(N2CCN(C3CCN(CC(=O)O)CC3)CC2)cc1 [GR144053] |  |  |  |  | decreased |  |  | conformational state of headpiece molecules in the crystal lattice ([1]; soaked in Mn2+): state 1; effect on αIIbβ3 headpiece conformation in gel filtration [2]: closing; LIBS (MBC319.4) epitope exposure [3]: significantly suppressed LIBS induction |
| N=C(N)c1ccc(C(=O)N[C@@H](Cc2ccc([N+](=O)[O-])cc2)C(=O)N2CCc3nn(CC(=O)O)cc3C2)cc1 [UR-2922] | no structural perturbation | no structural perturbation | neither UR-2922 nor BMS4 increased the hydrodynamic radius | shifted the headpiece to a smaller hydrodynamic radius than the control | decreased | effective |  | LIBS (MBC319.4) epitope exposure [3]: significantly suppressed LIBS induction; LIBS epitopes on platelets ([4]; Mg2+ ref Baba et al., 2001): not to induce LIBS epitopes |
| N=C(N)c1ccc(-c2ccc(OC[C@@H]3C[C@@H](CC(=O)O)C(=O)N3)cc2)cc1 [fradafiban, 2-((3S,5S)-5-(((4’-carbamimidoyl-[1,1’-biphenyl]-4-yl)oxy)methyl)-2-oxopyrrolidin-3-yl)acetic acid] | did not cause any conformational change | induced a 2 Å movement in the β1-α1 loop at the Cα atom of Ser-123 toward ligand | did not cause headpiece opening | induced headpiece opening as completely as tirofiban |  |  | modestly but significantly induced integrin extension |  |
| N=C(N)c1ccc(N2C[C@H](CN3CCN(CCC(=O)O)CC3)OC2=O)cc1 [gantofiban analog, (S)-3-(4-((3-(4-carbamimidoylphenyl)-2-oxooxazolidin-5-yl)methyl)piperazin-1-yl)propanoic acid] |  | induced movement of the β1-α1 loop and Ser-123 sidechain oxygen into the position of water 1 |  |  |  |  |  | effect on αIIbβ3 headpiece conformation in gel filtration [2]: does in both Mg^2+ and Mn^2+ |
| [H]/N=C(/N)c1ccc(C(=O)N[C@@H](Cc2ccc(O)cc2)C(=O)N2CCC(OCC(=O)O)CC2)cc1 [lamifiban] | did not cause any conformational change | induced a 2 Å movement in the β1-α1 loop at the Cα atom of Ser-123 toward ligand | did not cause headpiece opening | induced headpiece opening as completely as tirofiban |  |  | modestly but significantly induced integrin extension | LIBS epitopes on platelets in platelet-rich plasma ([4]; 2001, 1998): not to induce LIBS epitopes; exposure of LIBS epitopes on αIIbβ3 on platelets ([4]; ref Murphy et al., 1998): did not induce exposure of LIBS epitopes |
| CN1Cc2cc(C(=O)N3CCC(C4CCNCC4)CC3)ccc2N[C@@H](CC(=O)O)C1=O [lotrafiban, (S)-2-(7-([4,4’-bipiperidine]-1-carbonyl)-4-methyl-3-oxo-2,3,4,5-tetrahydro-1H-benzo[e][1,4]diazepin-2-yl)acetic acid] | Ser-123 displaced water 1 to coordinate directly to the MIDAS metal ion |  | caused the headpiece to elute earlier in gel filtration |  |  |  | Stronger extension | hydrodynamic radius of αIIbβ3 headpiece ([2]; 2 mM Mn2+/0.2 mM Ca2+): ~ 5.36 nm; LIBS (MBC319.4) epitope exposure [7]: strongly induced LIBS exposure |
| CCOC(=O)COC1CCN(C(=O)[C@H](C)NC(=O)c2ccc(C(=N)NO)cc2)CC1 [sibrafiban] | did not cause any conformational change | induced a 2 Å movement in the β1-α1 loop at the Cα atom of Ser-123 toward ligand | did not cause headpiece opening | induced headpiece opening as completely as tirofiban |  | effective | modestly but significantly induced integrin extension | LIBS epitopes on platelets in platelet-rich plasma ([4]; 2001, 1998): not to induce LIBS epitopes |
| (2S)-2-((butoxycarbonyl)amino)-3-(2-(3-(4-carbamimidoylphenyl)-4,5-dihydroisoxazol-5-yl)acetamido)propanoic acid [roxifiban] |  | Ser-123 displaced water 1 to coordinate directly to the MIDAS metal ion | caused the headpiece to elute earlier in gel filtration |  |  | effective | Stronger extension | hydrodynamic radius of αIIbβ3 headpiece ([2]; 2 mM Mn2+/0.2 mM Ca2+): ~ 5.36 nm; LIBS (MBC319.4) epitope exposure [7]: Weaker but significant induction |
| eptifibatide | Ser-123 displaced water 1 to coordinate directly to the MIDAS metal ion |  |  |  |  |  | Stronger extension | LIBS (MBC319.4) epitope exposure [7]: strongly induced LIBS exposure |
| fibrinogen γ C-terminal dodecapeptide: fibrinogen γ C-terminal dodecapeptide HHLGGAKQAGDV |  |  |  |  |  |  |  | LIBS (MBC319.4) epitope exposure [7]: Weaker but significant induction |
